# ARFGAP1 inhibitor = inhibits rat ARF GTPase activating protein 1. inhibition, % at 16.5 µM. 0.26% of 360,000 active. Arfgap1-stimulated ARF1 GTP hydrolysis, GDP FP detection. Q62848;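 active = inhibition above a per-plate limit, mean inhibition of low control wells plus 3 SD, cut at about 25% in these data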
# Target sequence (Q62848 1-136 limits assumed): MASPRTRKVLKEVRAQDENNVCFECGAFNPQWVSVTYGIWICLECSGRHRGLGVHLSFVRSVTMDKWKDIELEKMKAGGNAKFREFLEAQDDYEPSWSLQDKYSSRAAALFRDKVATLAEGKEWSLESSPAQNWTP
#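 Material – truncated rat Arfgap1 GAP domain · Buffer or medium – HEPES-based buffer, pH 7.5 · Reagent – human ARF1(Δ1-17)-GTP substrate · Dosing – 16.5 µM single point, 1.26% DMSO · Schedule – GTP hydrolysis reaction 2 h at 25 °C · Technique – GDP detection by fluorescence polarization · Benchmarks – No-Arfgap1 wells (100%) versus DMSO full-reaction wells (0%) · Repeats – single replicate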
# CendR NRP1 mod = modulators of CendR peptide binding to human neuropilin-1 | FAM-RPARPAR peptide binding to NRP-1, fluorescence polarization | inhibition, % at 25 µM | 0.85% of 360,000 active | AID 602438;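 active = inhibition or corrected inhibition above about 18%, plus a signal ratio from 0.5 to 1.5, limit read from the data, passing the limit was not always enough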
# ASAP1 inh = inhibitors of human ASAP1 ArfGAP activity | Q9ULH1 | ASAP1-stimulated ARF1 GTP hydrolysis, GDP FP detection | inhibition, % at 16.5 µM | 0.19% of 360,000 active; in the data active = inhibition above about 25%
# V-ATPase pH = regulators of yeast V-ATPase proton transport; S. cerevisiae, pHLuorin cytosolic pH fluorescence; response, % at 10 µM; 0.37% of 350,000 active; in the data active = response mostly above about 7.3%, no sharp cut-off; inactive = mostly below about 5.4%; also: actives read high
# Exocytosis inh = blocks lytic granule exocytosis | TALL-104 LAMP-1 surface exposure, flow cytometry; cells stimulated with thapsigargin and PMA | inhibition, % at 10 µM | 0.66% of 360,000 active;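 active = inhibition above about 55%, limit read from the data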
# ARFGAP1 inh conf = confirmation of rat ARFGAP1 inhibitors; shares compounds with ARFGAP1 inhibitor; ARFGAP1-stimulated ARF1 GTP hydrolysis, GDP tracer FP; inhibition, % at 16.5 µM; 30% of 890 active; AID 651608;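 active = average inhibition over triplicates above the hit cutoff set in the earlier primary screen, cut at about 25% in these data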
# Target sequence (Q62848 whole entry, looked up): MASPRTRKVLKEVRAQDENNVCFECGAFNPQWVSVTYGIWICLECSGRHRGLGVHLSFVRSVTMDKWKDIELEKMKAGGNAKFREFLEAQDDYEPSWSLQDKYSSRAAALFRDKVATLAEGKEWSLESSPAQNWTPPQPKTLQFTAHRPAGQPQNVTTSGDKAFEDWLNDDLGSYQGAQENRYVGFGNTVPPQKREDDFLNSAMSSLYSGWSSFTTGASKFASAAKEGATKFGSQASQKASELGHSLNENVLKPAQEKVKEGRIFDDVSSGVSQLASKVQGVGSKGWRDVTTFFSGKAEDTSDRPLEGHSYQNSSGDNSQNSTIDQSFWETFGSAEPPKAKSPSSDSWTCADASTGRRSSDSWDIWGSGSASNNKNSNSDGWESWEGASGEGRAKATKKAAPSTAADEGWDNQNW
# A number is an active result; 0 = inactive; ? = inconclusive; - = no result given. Compounds with a hit are over-represented: about 2.2% of the library has one in this group of screens.
SMILES,ARFGAP1 inhibitor,CendR NRP1 mod,ASAP1 inh,V-ATPase pH,Exocytosis inh,ARFGAP1 inh conf
COc1ccc(Cc2nnc(NC(=O)c3cccc(F)c3)s2)cc1OC,0,0,0,0,0,-
O=C(N[C@H](C(=O)N1CCC[C@H]1C(=O)NCCc1ccccc1Cl)c1ccccc1)c1ccc(Cl)cc1Cl,0,-,0,-,-,-
CC(C)=CCC1=C(OCC(=O)O)C(=O)c2ccccc2C1=O,25.2,0,0,0,0,0
COc1ccc2cc(C(=O)Nc3ccc(S(N)(=O)=O)cc3)sc(=O)c2c1OC,24.7,0,0,0,0,0
CCOc1ccc(NC(=S)N=Nc2c(O)[nH]c3ccccc23)cc1,27,0,0,0,0,0
Cc1cc(C)cc(NC(=O)CSc2cc(C(=O)c3nccn3C)c3ccccc3n2)c1,25,0,0,0,0,0
Cc1ccccc1NC(=O)NCCCN1CCCC1,25.6,0,0,0,0,0
O=C(N[C@H](C(=O)N1CCC[C@H]1C(=O)NC1CCCC1)c1ccccc1)c1ccc(Cl)cc1Cl,0,-,0,-,-,-
Cc1ccc(NC(=O)c2cccc(S(=O)(=O)NCc3ccccc3)c2)nc1,35.1,0,0,0,0,0
O=C(C1CCN(S(=O)(=O)c2cccs2)CC1)N1CCCCC1,0,0,0,0,0,-
CCOC(=O)c1ccc(-c2ccc3c(=O)c4ccccc4n(C)c3c2)cc1F,26.4,0,0,0,0,0
O=C(COC(=O)/C=C/c1cccc(C(F)(F)F)c1)NC1CCS(=O)(=O)C1 (centres undefined),0,0,0,0,0,-
Cc1ccc(C(=O)COC(=O)c2ccncc2)cc1[N+](=O)[O-],0,0,0,0,0,-
COc1ccccc1C(=O)NCCC(=O)Nc1ccc(S(=O)(=O)N2CCCC(C)C2)cc1 (centres undefined),28,0,0,0,0,0
C/C(=N\N=C(/N)SC1CC(=O)N(c2ccc(Br)cc2)C1=O)c1cccs1 (centres undefined),27,0,0,0,0,0
Cc1cc(C)c(NC(=O)CSc2nc3ccc(NC(=O)CSc4nnnn4Cc4ccccc4)cc3s2)c(C)c1,24.8,0,0,0,?,0
Cc1ccc(CNC(=O)[C@@H](Cc2ccccc2)NC(=O)[C@H]2O[C@@H](n3ccc(N)nc3=O)[C@H](O)[C@@H]2O)o1,0,-,0,-,-,-
Cc1ccc(S(=O)(=O)Nc2ccccc2C(O)c2ccccc2)cc1 (centres undefined),26,0,0,0,0,0
O=c1c2ccccc2nc(/C=C/c2ccccc2)n1CCc1ccccc1,52,0,0,0,0,0
CCCc1cc(=O)oc2cc(OCC(=O)NCCc3c[nH]c4ccccc34)ccc12,26,0,0,0,0,0
COc1ccccc1OCC(=O)NCC1CCCN(C(=O)c2ccccc2C(C)=O)C1 (centres undefined),27.9,0,0,0,0,0
NC1=NC(=O)/C(=C/c2ccc(-c3ccc(S(N)(=O)=O)cc3)o2)S1,0,0,0,0,0,-
CCOC(=O)C1(CCOc2ccccc2)CCN(Cc2cccc(-n3cccn3)c2)CC1,0,0,0,0,0,-
CC(=O)N(C(C)=O)c1ncn(C)c1S(=O)(=O)Nc1ccccc1,0,0,0,0,0,-
CCOc1ccc(-n2c(SCc3ccc([N+](=O)[O-])cc3)nnc2-c2ccccc2)cc1,33.4,0,0,0,0,0
SMILES,ARFGAP1 inhibitor,CendR NRP1 mod,ASAP1 inh,V-ATPase pH,Exocytosis inh,ARFGAP1 inh conf
O=C(NCCc1ccc(F)cc1)c1cccc(NC(=O)c2ccccc2)c1,37,0,0,0,0,0
Cc1ccc(-n2c(=O)cc(N3CCC(C)CC3)[nH]c2=O)cc1,26.0,0,0,0,0,0
COc1cc(Cl)cc(/C=N\NC(=O)c2ccc3c(c2)OCO3)c1O,34,0,0,0,0,43
CCOC(=O)[C@]12CCCC=C1N(Cc1ccco1)C(=O)[C@H](CC(=O)N1CCCCC1)C2,0,0,0,-,0,-
Cc1cccc(Nc2ncccc2C(=O)NCc2cccs2)c1C,26.2,0,0,0,0,0
COc1cc(C(O)c2nc(-c3cc4ccccc4o3)cs2)ccc1F (centres undefined),28.4,0,0,-,0,0
Oc1ccc(/C=C/c2ccc3cccc(O)c3n2)cc1Br,28.2,0,0,0,0,0
CC(C(=O)Nc1ccc(C#N)cc1)N1CCN(C(=O)C2CC2)CC1 (centres undefined),0,0,0,0,0,-
O=S(=O)(NCCCc1ccccc1)c1ccccc1,0,0,0,0,0,-
O=C1N[C@@H](Cc2ccccc2)COC(=O)[C@H](Cc2ccc(F)cc2)C/C=C\C[C@H]1CC(=O)N(CCO)Cc1ccccc1,0,0,0,0,0,-
CC1(C(=O)NCc2ccccc2)CSCC(=O)N1CCc1c[nH]c2ccccc12 (centres undefined),0,0,0,-,0,-
Cc1ccc(C(=O)Nc2ccc(S(=O)(=O)N3CCCC3)cc2)o1,26,0,0,0,0,0
Cc1nnc(NC(=O)CSc2cn(CCNC(=O)c3ccccc3)c3ccccc23)s1,0,0,0,0,0,-
COCCCNc1oc(-c2ccccc2Cl)nc1C#N,0,0,0,0,0,-
O=C(NC(c1ccc(F)cc1)c1ccc2ccccc2n1)C1CCN(Cc2cccc(C(F)(F)F)c2)CC1 (centres undefined),28,0,0,-,0,0
N#CC(c1c(Cl)cccc1N1CCCCC1)N1CCCCC1 (centres undefined),0,-,0,-,-,-
COc1ccc(NC(=O)COC(=O)c2c3c(nc4ccccc24)CCCC3)cc1Cl,26.9,0,0,0,0,0
COC(=O)c1cc2c(c3c4cc(OC)ccc4n(S(=O)(=O)c4ccc(C)cc4)c13)C(=O)N(Cc1ccccc1)C2,0,-,0,-,-,-
COC(=O)[C@]1(C)N[C@H](CN(C)C(=O)Nc2ccccc2)[C@@H]2C(=O)N(C)C(=O)[C@@H]21,0,0,0,0,0,-
Cn1cc(SCC(=O)NC2CCCC2)c2ccccc21,0,0,0,0,0,-
COC/C=C/C1=CC2=CC(=O)C(C)(OC(=O)C3CCCC3)C(=O)C2=CO1 (centres undefined),0,0,0,0,0,-
c1ccc2c(Nc3nc(-c4ccncc4)nc4ccccc34)cccc2c1,0,0,0,0,0,-
Cc1cc(C)n(C(C)CNS(=O)(=O)c2ccc(Cl)cc2)n1 (centres undefined),24.7,0,0,0,0,0
COc1ccccc1C(=O)N1CCN(C(=O)[C@H](CCc2ccccc2)NC(=O)[C@H]2O[C@@H](n3cnc4c(N)ncnc43)[C@H](O)[C@@H]2O)CC1,0,-,0,-,-,-
Cc1cc(-c2cc(NC=O)c3ncc(-c4cccc(C(=O)NCCN(C)C)c4)n3c2)cc(C)c1O,27,0,0,-,0,58

# Screening data: PubChem BioAssay, several laboratories
